Source: ChEMBL document CHEMBL3102784, “Salicylanilide diethyl phosphates: synthesis, antimicrobial activity and cytotoxicity” (Bioorg Med Chem, 2014)
≈ marks a conversion by molar mass, not a printed value. Calls of active or inactive are those of the source. The rule behind the calls is not given here.

Tests used:
Candida albicans [1] = assay: Antifungal activity against Candida albicans ATCC 44859 after 24 hrs by broth microdilution method; type: functional; details: ATCC 44859, 24 h
In short: (§1)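 Broth microdilution in RPMI 1640 with glutamine, fluconazole as reference. For yeasts, MIC is ≥80% growth reduction (IC80) versus control. For filamentous fungi, the value is expressed as IC50. Readings at 24 and 48 h.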

Pichia kudriavzevii [2] = assay: Antifungal activity against Candida krusei E28 after 48 hrs by broth microdilution method; type: functional; details: E28, 48 h; in short: as §1
Candida tropicalis = assay: Antifungal activity against Candida tropicalis 156 at 500 micromol/L after 24 to 48 hrs by broth microdilution method; type: functional, organism-based; in short: as §1
[3] = system: Trichophyton mentagrophytes; assay: Antifungal activity against Trichophyton mentagrophytes 445 after 120 hrs by broth microdilution method; type: functional; details: Trichophyton mentagrophytes, 445, 120 h
In short: (§2)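 Filamentous dermatophyte tested by broth microdilution in RPMI 1640 with glutamine, fluconazole as reference. Value expressed as IC50 relative to growth control. Read at 72 and 120 h.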

Lichtheimia corymbifera [4] = assay: Antifungal activity against Absidia corymbifera 272 after 48 hrs by broth microdilution method; type: functional; details: Lichtheimia corymbifera, 272, 48 h; in short: as §1
Mycobacterium kansasii [5] = assay: Antimycobacterial activity against Mycobacterium kansasii 6509/96 after 21 days; type: functional; details: 6509/96, 504 h
In short: (§3)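 Micromethod MIC in Šula's semisynthetic medium at 37 °C. Compounds added in DMSO at 1000 down to 0.032 µmol/L. Isoniazid standard in sterile water at 0.5–250 µmol/L. Inocula: H37Rv 10^3, M. avium 10^5, M. kansasii 10^4. Read at 14 and 21 d, plus 7 d for M. kansasii.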

Mycobacterium kansasii [6] = assay: Antimycobacterial activity against Mycobacterium kansasii 6509/96 after 14 days; type: functional; details: 6509/96, 336 h; in short: as §3
HepG2 = assay: Cytotoxicity against human HepG2 cells after 24 hrs by CellTiter assay; type: cell-based; details: HepG2, 24 h
In short: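 HepG2 cells (passage 27–33) in MEM with 10% FBS, L-glutamine and NEAA, seeded at 1×10^4 per well. Treated next day with compounds at 0.1–100 µM (or 0.1–25 µmol/L), triplicates, <1% DMSO, for 24 h at 37 °C, 5% CO2. MTS reagent added for 2 h, absorbance read at 490 nm. IC50 taken against untreated (100%) and 10% DMSO (0%) controls.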

Staphylococcus aureus [7] = assay: Antibacterial activity against Staphylococcus aureus CCM 4516/08 after 24 hrs by broth microdilution method; type: functional; details: CCM 4516/08, 24 h
In short: (§4)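 Broth microdilution in Mueller–Hinton broth, compounds dissolved in DMSO, tested over a dilution series from 500 downward. MIC taken as ≥95% growth reduction (IC95) versus drug-free control. Benzylpenicillin comparator. Readings at 24 and 48 h.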

Trichosporon asahii [8] = assay: Antifungal activity against Trichosporon asahii 1188 after 24 hrs by broth microdilution method; type: functional; details: Trichosporon asahii, 1188, 24 h; in short: as §1
Klebsiella pneumoniae [9] = assay: Antibacterial activity against Klebsiella pneumoniae D 11750/08 at 500 micromol/L after 24 to 48 hrs by broth microdilution method; type: functional, organism-based; in short: as §4
Mycobacterium kansasii [10] = assay: Antimycobacterial activity against Mycobacterium kansasii My 235/80 after 7 days; type: functional; details: My 235/80, 168 h; in short: as §3
Candida albicans [11] = assay: Antifungal activity against Candida albicans ATCC 44859 after 48 hrs by broth microdilution method; type: functional; details: ATCC 44859, 48 h; in short: as §1
Mycobacterium avium [12] = assay: Antimycobacterial activity against isoniazid, rifampicin, ethambutol and ofloxacin-resistant Mycobacterium avium My 330/88 after 14 days; type: functional; details: My 330/88, 336 h; in short: as §3
[13] = system: Mycobacterium tuberculosis; assay: Antimycobacterial activity against Mycobacterium tuberculosis H37Rv My 331/88 after 14 days; type: functional; details: H37Rv My 331/88, 336 h; in short: as §3
Mycobacterium kansasii [14] = assay: Antimycobacterial activity against Mycobacterium kansasii My 235/80 after 14 days; type: functional; details: My 235/80, 336 h; in short: as §3
[15] = system: Mycobacterium tuberculosis; assay: Antimycobacterial activity against Mycobacterium tuberculosis H37Rv My 331/88 after 21 days; type: functional; details: H37Rv My 331/88, 504 h; in short: as §3
Mycobacterium avium [16] = assay: Antimycobacterial activity against isoniazid, rifampicin, ethambutol and ofloxacin-resistant Mycobacterium avium My 330/88 after 21 days; type: functional; details: My 330/88, 504 h; in short: as §3
Pichia kudriavzevii [17] = assay: Antifungal activity against Candida krusei E28 after 24 hrs by broth microdilution method; type: functional; details: E28, 24 h; in short: as §1
Enterococcus sp. = assay: Antibacterial activity against Enterococcus sp. J 14365/08 at 500 micromol/L after 24 to 48 hrs by broth microdilution method; type: functional, organism-based; in short: as §4
Nakaseomyces glabratus = assay: Antifungal activity against Candida glabrata 20/I at 500 micromol/L after 24 to 48 hrs by broth microdilution method; type: functional, organism-based; in short: as §1
Aspergillus fumigatus [18] = assay: Antifungal activity against Aspergillus fumigatus 231 after 48 hrs by broth microdilution method; type: functional; details: Aspergillus fumigatus, 231, 48 h; in short: as §1
Staphylococcus aureus [19] = assay: Antibacterial activity against methicillin-resistant Staphylococcus aureus H 5996/08 after 24 hrs by broth microdilution method; type: functional; details: H 5996/08, 24 h; in short: as §4
Staphylococcus aureus [20] = assay: Antibacterial activity against Staphylococcus aureus CCM 4516/08 after 48 hrs by broth microdilution method; type: functional; details: CCM 4516/08, 48 h; in short: as §4
[21] = system: Staphylococcus epidermidis; assay: Antibacterial activity against Staphylococcus epidermidis H 6966/08 after 24 hrs by broth microdilution method; type: functional; details: H 6966/08, 24 h; in short: as §4
Trichosporon asahii [22] = assay: Antifungal activity against Trichosporon asahii 1188 after 48 hrs by broth microdilution method; type: functional; details: Trichosporon asahii, 1188, 48 h; in short: as §1
Escherichia coli = assay: Antibacterial activity against Escherichia coli CCM 4517 at 500 micromol/L after 24 to 48 hrs by broth microdilution method; type: functional, organism-based; in short: as §4
Aspergillus fumigatus [23] = assay: Antifungal activity against Aspergillus fumigatus 231 after 24 hrs by broth microdilution method; type: functional; details: Aspergillus fumigatus, 231, 24 h; in short: as §1
Pseudomonas aeruginosa = assay: Antibacterial activity against Pseudomonas aeruginosa CCM 1961 at 500 micromol/L after 24 to 48 hrs by broth microdilution method; type: functional, organism-based; in short: as §4
[24] = system: Trichophyton mentagrophytes; assay: Antifungal activity against Trichophyton mentagrophytes 445 after 72 hrs by broth microdilution method; type: functional; details: Trichophyton mentagrophytes, 445, 72 h; in short: as §2
Klebsiella pneumoniae [25] = assay: Antibacterial activity against ESBL-positive Klebsiella pneumoniae J 14368/08 at 500 micromol/L after 24 to 48 hrs by broth microdilution method; type: functional, organism-based; in short: as §4
[26] = system: Staphylococcus epidermidis; assay: Antibacterial activity against Staphylococcus epidermidis H 6966/08 after 48 hrs by broth microdilution method; type: functional; details: H 6966/08, 48 h; in short: as §4
Staphylococcus aureus [27] = assay: Antibacterial activity against methicillin-resistant Staphylococcus aureus H 5996/08 after 48 hrs by broth microdilution method; type: functional; details: H 5996/08, 48 h; in short: as §4
Mycobacterium kansasii [28] = assay: Antimycobacterial activity against Mycobacterium kansasii My 235/80 after 21 days; type: functional; details: My 235/80, 504 h; in short: as §3
Mycobacterium kansasii [29] = assay: Antimycobacterial activity against Mycobacterium kansasii 6509/96 after 7 days; type: functional; details: 6509/96, 168 h; in short: as §3
Lichtheimia corymbifera [30] = assay: Antifungal activity against Absidia corymbifera 272 after 24 hrs by broth microdilution method; type: functional; details: Lichtheimia corymbifera, 272, 24 h; in short: as §1

SMILES | MIC80 (Candida albicans [1]) | MIC80 (Pichia kudriavzevii [2]) | Activity (Candida tropicalis) | MIC50 [3] | MIC50 (Lichtheimia corymbifera [4]) | MIC (Mycobacterium kansasii [5]) | MIC (Mycobacterium kansasii [6]) | IC50 (HepG2) | MIC95 (Staphylococcus aureus [7]) | MIC80 (Trichosporon asahii [8]) | Activity (Klebsiella pneumoniae [9]) | MIC (Mycobacterium kansasii [10]) | MIC80 (Candida albicans [11]) | MIC (Mycobacterium avium [12]) | MIC [13] | MIC (Mycobacterium kansasii [14]) | MIC [15] | MIC (Mycobacterium avium [16]) | MIC80 (Pichia kudriavzevii [17]) | Activity (Enterococcus sp.) | also measured
CCOP(=O)(OCC)Oc1ccc(Cl)cc1C(=O)Nc1cccc(Cl)c1 | > 500 µM | > 500 µM | inactive | > 500 µM | > 500 µM | 16 µM (≈ 6.69 µg/mL) | 16 µM (≈ 6.69 µg/mL) | 2.68 µM | 500 µM (≈ 209 µg/mL) | > 500 µM | inactive | 8 µM (≈ 3.35 µg/mL) | > 500 µM | 16 µM (≈ 6.69 µg/mL) | 4 µM (≈ 1.67 µg/mL) | 8 µM (≈ 3.35 µg/mL) | 4 µM (≈ 1.67 µg/mL) | 16 µM (≈ 6.69 µg/mL) | > 500 µM | inactive | Activity (Nakaseomyces glabratus): inactive; MIC50 (Aspergillus fumigatus [18]): > 500 µM; MIC95 (Staphylococcus aureus [19]): 500 µM (≈ 209 µg/mL); MIC95 (Staphylococcus aureus [20]): 500 µM (≈ 209 µg/mL); MIC95 [21]: 125 µM (≈ 52.3 µg/mL); MIC80 (Trichosporon asahii [22]): > 500 µM; Activity (Escherichia coli): inactive; MIC50 (Aspergillus fumigatus [23]): > 500 µM; Activity (Pseudomonas aeruginosa): inactive; MIC50 [24]: > 500 µM; Activity (Klebsiella pneumoniae [25]): inactive; MIC95 [26]: 125 µM (≈ 52.3 µg/mL); MIC95 (Staphylococcus aureus [27]): 500 µM (≈ 209 µg/mL); MIC (Mycobacterium kansasii [28]): 8 µM (≈ 3.35 µg/mL); MIC (Mycobacterium kansasii [29]): 8 µM (≈ 3.35 µg/mL); MIC50 (Lichtheimia corymbifera [30]): > 500 µM
CCOP(=O)(OCC)Oc1cc(Cl)ccc1C(=O)Nc1ccc(F)cc1 | > 500 µM | > 500 µM | inactive | 500 µM (≈ 201 µg/mL) | > 500 µM | 32 µM (≈ 12.9 µg/mL) | 32 µM (≈ 12.9 µg/mL) | 33.8 µM | 250 µM (≈ 100 µg/mL) | > 500 µM | inactive | 16 µM (≈ 6.43 µg/mL) | > 500 µM | 32 µM (≈ 12.9 µg/mL) | 16 µM (≈ 6.43 µg/mL) | 16 µM (≈ 6.43 µg/mL) | 16 µM (≈ 6.43 µg/mL) | 32 µM (≈ 12.9 µg/mL) | > 500 µM | inactive | Activity (Nakaseomyces glabratus): inactive; MIC50 (Aspergillus fumigatus [18]): > 500 µM; MIC95 (Staphylococcus aureus [19]): > 500 µM; MIC95 (Staphylococcus aureus [20]): 500 µM (≈ 201 µg/mL); MIC95 [21]: > 500 µM; MIC80 (Trichosporon asahii [22]): > 500 µM; Activity (Escherichia coli): inactive; MIC50 (Aspergillus fumigatus [23]): > 500 µM; Activity (Pseudomonas aeruginosa): inactive; MIC50 [24]: 500 µM (≈ 201 µg/mL); Activity (Klebsiella pneumoniae [25]): inactive; MIC95 [26]: > 500 µM; MIC95 (Staphylococcus aureus [27]): > 500 µM; MIC (Mycobacterium kansasii [28]): 16 µM (≈ 6.43 µg/mL); MIC (Mycobacterium kansasii [29]): 16 µM (≈ 6.43 µg/mL); MIC50 (Lichtheimia corymbifera [30]): > 500 µM
CCOP(=O)(OCC)Oc1ccc(Cl)cc1C(=O)Nc1cccc(F)c1 | > 500 µM | > 500 µM | inactive | 62.5 µM (≈ 25.1 µg/mL) | > 500 µM | 32 µM (≈ 12.9 µg/mL) | 32 µM (≈ 12.9 µg/mL) | 17.2 µM | 125 µM (≈ 50.2 µg/mL) | > 500 µM | inactive | 16 µM (≈ 6.43 µg/mL) | > 500 µM | 32 µM (≈ 12.9 µg/mL) | 8 µM (≈ 3.21 µg/mL) | 32 µM (≈ 12.9 µg/mL) | 8 µM (≈ 3.21 µg/mL) | 32 µM (≈ 12.9 µg/mL) | > 500 µM | inactive | Activity (Nakaseomyces glabratus): inactive; MIC50 (Aspergillus fumigatus [18]): > 500 µM; MIC95 (Staphylococcus aureus [19]): 500 µM (≈ 201 µg/mL); MIC95 (Staphylococcus aureus [20]): 500 µM (≈ 201 µg/mL); MIC95 [21]: 250 µM (≈ 100 µg/mL); MIC80 (Trichosporon asahii [22]): > 500 µM; Activity (Escherichia coli): inactive; MIC50 (Aspergillus fumigatus [23]): > 500 µM; Activity (Pseudomonas aeruginosa): inactive; MIC50 [24]: 62.5 µM (≈ 25.1 µg/mL); Activity (Klebsiella pneumoniae [25]): inactive; MIC95 [26]: 500 µM (≈ 201 µg/mL); MIC95 (Staphylococcus aureus [27]): > 500 µM; MIC (Mycobacterium kansasii [28]): 32 µM (≈ 12.9 µg/mL); MIC (Mycobacterium kansasii [29]): 16 µM (≈ 6.43 µg/mL); MIC50 (Lichtheimia corymbifera [30]): > 500 µM
